Results as given in ChEMBL document CHEMBL3352149, “Promiscuity and selectivity in covalent enzyme inhibition: a systematic study of electrophilic fragments” (J Med Chem, 2014).
Calls of active or inactive are those of the source. No cut-off for these calls is given here.

Tests used:
[1] = system: Escherichia coli; assay: Inhibition of Escherichia coli MetAP at 25 uM after 20 mins by HPLC analysis
Outline: (§1)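 Endpoint assay. Enzyme (50 nM) was preincubated with 25 μM compound for 20 min at 37 °C in 50 mM Tris pH 7.5, 100 mM NaCl, 100 μM CoCl2, 0.075% BSA. MGMM substrate (400 μM) was then added for 15 min (human MetAP-1) or 20 min (E. coli MetAP). Reactions were stopped with TFA. GMM product was quantified by RP-HPLC, UV 214 nm. Triplicate.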

[2] = biological target: Methionine aminopeptidase 1 (Homo sapiens) (UniProt P53582); assay: Inhibition of human MetAP at 25 uM after 20 mins by HPLC analysis; outline: as §1
[3] = system: Escherichia coli; assay: Inhibition of wild-type Escherichia coli MurA compound preincubated for 10 mins before substrate addition at 25 uM measured after 15 mins by LC-MS method
[4] = system: Escherichia coli; assay: Inhibition of wild-type Escherichia coli MurB compound preincubated for 10 mins before substrate addition at 25 uM measured after 15 mins by LC-MS method
Outline: (§2)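 E. coli wild-type enzyme (4 nM) was preincubated with 25 μM compound for 10 min at 37 °C. Enzymatically generated nucleotide-sugar substrate (~200 μM) plus ATP (~200 μM), or NADPH 200 μM for MurB, was added for 10 min. Reactions were started with amino-acid cosubstrate (MurC–F) or EP-UNAG (MurB), run 15 min at 37 °C, and quenched with formic acid. Product was measured by negative-ESI LC-MS EIC peak area. MgCl2: MurC 10, MurD/E 2, MurF 5 mM; MurB had 5 mM KCl. All in 50 mM NH4HCO3, 0.07% BSA, 1% DMSO; triplicate.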

[5] = system: Escherichia coli; assay: Inhibition of wild-type Escherichia coli MurC compound preincubated for 10 mins before substrate addition at 25 uM measured after 15 mins by LC-MS method; outline: as §2
[6] = system: Escherichia coli; assay: Inhibition of wild-type Escherichia coli MurD compound preincubated for 10 mins before substrate addition at 25 uM measured after 15 mins by LC-MS method; outline: as §2
[7] = system: Escherichia coli; assay: Inhibition of wild-type Escherichia coli MurE compound preincubated for 10 mins before substrate addition at 25 uM measured after 15 mins by LC-MS method; outline: as §2
[8] = system: Escherichia coli; assay: Inhibition of wild-type Escherichia coli MurF compound preincubated for 10 mins before substrate addition at 25 uM measured after 15 mins by LC-MS method; outline: as §2
[9] = GSH reactivity of the compound assessed as adducts formation by RP-HPLC analysis
Outline: (§3)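 Fresh aqueous glutathione (10 mM solution) was added to 50 mM Tris-maleate buffer, pH 7.5. The reaction was started with compound from 10 mM DMSO stock (final 250 μM). Mixtures were followed by reversed-phase HPLC on an ODS column with a gradient to 100% B; rate constants are given in l·mol⁻¹·s⁻¹.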

[10] = GSH reactivity of the compound assessed as half life by RP-HPLC analysis
[11] = biological target: Genome polyprotein (dengue virus type 2) (UniProt P12823); assay: Inhibition of Dengue virus serotype 2 NS2B-NS3 protease at 50 uM
[12] = biological target: Genome polyprotein (West Nile virus) (UniProt P06935); assay: Inhibition of West Nile virus NS2B-NS3 protease at 50 uM
Chain of Genome polyprotein (West Nile virus) (P06935 whole entry): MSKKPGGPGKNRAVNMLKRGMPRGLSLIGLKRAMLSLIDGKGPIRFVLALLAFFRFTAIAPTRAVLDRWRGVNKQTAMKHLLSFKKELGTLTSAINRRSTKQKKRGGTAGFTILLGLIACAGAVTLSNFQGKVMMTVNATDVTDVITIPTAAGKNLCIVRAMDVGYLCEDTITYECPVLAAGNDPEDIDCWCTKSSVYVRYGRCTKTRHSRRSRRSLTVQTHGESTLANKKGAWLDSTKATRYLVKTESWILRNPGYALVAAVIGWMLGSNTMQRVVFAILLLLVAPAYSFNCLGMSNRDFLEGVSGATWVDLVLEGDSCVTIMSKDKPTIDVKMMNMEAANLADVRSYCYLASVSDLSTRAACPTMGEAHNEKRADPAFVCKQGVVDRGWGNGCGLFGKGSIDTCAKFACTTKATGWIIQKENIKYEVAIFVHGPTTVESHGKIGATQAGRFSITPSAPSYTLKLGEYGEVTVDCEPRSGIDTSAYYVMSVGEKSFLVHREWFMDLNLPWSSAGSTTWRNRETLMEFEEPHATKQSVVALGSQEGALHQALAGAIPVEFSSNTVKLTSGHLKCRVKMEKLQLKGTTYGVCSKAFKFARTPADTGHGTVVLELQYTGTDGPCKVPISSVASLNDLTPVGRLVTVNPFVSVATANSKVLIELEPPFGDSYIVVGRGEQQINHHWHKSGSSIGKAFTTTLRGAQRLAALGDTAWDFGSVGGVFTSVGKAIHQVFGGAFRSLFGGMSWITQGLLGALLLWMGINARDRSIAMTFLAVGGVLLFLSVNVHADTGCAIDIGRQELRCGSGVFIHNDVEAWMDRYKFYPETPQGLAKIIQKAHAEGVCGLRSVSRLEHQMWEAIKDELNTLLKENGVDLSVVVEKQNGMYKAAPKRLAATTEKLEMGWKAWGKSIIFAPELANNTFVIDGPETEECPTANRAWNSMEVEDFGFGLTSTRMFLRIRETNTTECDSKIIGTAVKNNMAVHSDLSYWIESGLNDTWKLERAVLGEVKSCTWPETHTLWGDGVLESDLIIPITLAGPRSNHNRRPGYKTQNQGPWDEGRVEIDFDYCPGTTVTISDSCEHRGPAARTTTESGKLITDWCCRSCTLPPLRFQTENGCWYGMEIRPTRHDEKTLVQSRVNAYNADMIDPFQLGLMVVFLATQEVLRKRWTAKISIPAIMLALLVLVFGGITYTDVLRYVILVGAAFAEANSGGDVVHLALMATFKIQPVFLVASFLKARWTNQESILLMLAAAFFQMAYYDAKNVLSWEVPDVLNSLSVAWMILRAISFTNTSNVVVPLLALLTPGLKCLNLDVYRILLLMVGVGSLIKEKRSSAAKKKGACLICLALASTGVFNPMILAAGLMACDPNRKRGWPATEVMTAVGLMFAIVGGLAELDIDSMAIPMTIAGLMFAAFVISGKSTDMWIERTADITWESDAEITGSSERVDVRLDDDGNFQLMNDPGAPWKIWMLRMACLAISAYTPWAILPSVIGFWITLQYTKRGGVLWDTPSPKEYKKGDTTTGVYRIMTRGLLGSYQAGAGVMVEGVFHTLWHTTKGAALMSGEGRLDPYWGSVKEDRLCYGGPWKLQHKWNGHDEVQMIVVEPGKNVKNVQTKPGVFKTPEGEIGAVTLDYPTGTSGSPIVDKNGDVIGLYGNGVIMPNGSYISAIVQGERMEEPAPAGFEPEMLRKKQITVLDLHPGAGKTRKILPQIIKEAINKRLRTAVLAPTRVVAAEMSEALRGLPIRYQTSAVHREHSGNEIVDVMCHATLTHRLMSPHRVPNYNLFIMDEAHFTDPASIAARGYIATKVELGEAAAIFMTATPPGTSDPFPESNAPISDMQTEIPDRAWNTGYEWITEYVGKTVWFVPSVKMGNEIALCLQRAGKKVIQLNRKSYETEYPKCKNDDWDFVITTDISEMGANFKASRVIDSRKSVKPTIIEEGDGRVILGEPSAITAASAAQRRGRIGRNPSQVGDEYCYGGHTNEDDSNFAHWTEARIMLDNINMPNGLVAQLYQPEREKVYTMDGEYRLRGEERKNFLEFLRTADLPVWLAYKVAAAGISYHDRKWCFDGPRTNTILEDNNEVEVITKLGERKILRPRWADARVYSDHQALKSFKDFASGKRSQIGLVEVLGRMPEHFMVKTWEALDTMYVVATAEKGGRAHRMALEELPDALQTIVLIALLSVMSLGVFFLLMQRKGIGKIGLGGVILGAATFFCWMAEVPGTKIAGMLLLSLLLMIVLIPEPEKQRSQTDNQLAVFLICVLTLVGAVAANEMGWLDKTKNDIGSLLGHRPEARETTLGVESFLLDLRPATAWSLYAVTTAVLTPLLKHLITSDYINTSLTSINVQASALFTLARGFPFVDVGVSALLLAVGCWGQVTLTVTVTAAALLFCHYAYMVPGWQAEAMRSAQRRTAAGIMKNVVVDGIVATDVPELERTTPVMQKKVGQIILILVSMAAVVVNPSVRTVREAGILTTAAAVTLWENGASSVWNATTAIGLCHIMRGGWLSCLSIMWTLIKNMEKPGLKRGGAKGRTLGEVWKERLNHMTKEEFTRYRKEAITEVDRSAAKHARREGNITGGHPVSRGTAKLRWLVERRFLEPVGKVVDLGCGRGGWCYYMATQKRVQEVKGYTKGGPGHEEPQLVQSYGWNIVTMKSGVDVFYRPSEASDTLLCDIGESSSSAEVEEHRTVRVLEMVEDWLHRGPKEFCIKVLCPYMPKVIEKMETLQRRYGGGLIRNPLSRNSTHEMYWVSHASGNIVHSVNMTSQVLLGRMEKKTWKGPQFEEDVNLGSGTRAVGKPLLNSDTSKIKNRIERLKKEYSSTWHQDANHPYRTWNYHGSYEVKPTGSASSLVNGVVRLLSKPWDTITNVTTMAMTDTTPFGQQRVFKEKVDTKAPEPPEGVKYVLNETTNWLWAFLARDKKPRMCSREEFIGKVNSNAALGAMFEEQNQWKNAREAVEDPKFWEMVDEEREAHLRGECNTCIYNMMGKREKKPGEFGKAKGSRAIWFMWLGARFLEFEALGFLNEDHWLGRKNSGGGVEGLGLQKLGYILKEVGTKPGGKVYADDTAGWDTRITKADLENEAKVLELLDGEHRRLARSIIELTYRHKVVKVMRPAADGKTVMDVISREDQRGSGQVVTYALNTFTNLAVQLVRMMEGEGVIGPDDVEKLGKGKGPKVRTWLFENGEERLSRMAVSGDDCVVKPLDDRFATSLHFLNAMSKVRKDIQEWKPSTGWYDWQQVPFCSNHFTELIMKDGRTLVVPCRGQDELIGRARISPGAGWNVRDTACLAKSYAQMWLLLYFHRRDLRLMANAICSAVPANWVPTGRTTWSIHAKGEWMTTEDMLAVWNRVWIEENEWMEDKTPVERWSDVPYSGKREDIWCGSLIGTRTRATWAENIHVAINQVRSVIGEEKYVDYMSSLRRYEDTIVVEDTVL

[13] = biological target: Prothrombin (Bos taurus) (UniProt P00735); assay: Inhibition of Bovine thrombin using Boc-Val-Pro-Arg-AMC as substrate compound preincubated at 25 uM for 15 mins by fluorescence assay
Outline: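 Bovine thrombin (final 10 nM) was preincubated 15 min with 25 μM compound in 50 mM Tris-HCl pH 7.5, 150 mM NaCl, 0.05% Tween 20. The reaction was started with Boc-Val-Pro-Arg-AMC (50 μM final). Fluorescence (ex 355/em 460 nm) was monitored continuously for 10 min; activity taken as slope (RFU/s). Triplicate.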

[14] = GSH reactivity of the compound assessed as adducts formation meaured over 3 hrs by RP-HPLC analysis; outline: as §3
[15] = system: HeLa; assay: Cytotoxicity against human HeLa cells assessed as reduction in cell viability after 24 hrs by CellTiter-Blue assay; format: cell-based
Outline: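 HeLa cells seeded in triplicate at 5×10^3 cells/well and grown 24 h at 37 °C/5% CO2. Compounds at varying concentrations were added as a 2x stock in phenol-red-free DMEM with FBS, penicillin/streptomycin, sodium pyruvate and L-glutamine, then left 24 h. Medium was replaced with CellTiter-Blue medium for 3 h. A570/A610 was read after background subtraction, as % of untreated controls; EC50 derived.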

[16] = system: Escherichia coli; assay: Induction of covalent MurA enzyme adduct formation preincubated with UNAG substrate for 10 mins compound treated at 300 uM after 1 hr by ESI-MS analysis
Outline: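 E. coli MurA (25 μM) preincubated with UNAG 300 μM for 10 min at 37 °C, then test compound added at 300 μM. Incubation ran 60 min at 37 °C in 50 mM NH₄HCO₃, pH 7.9. Samples were spin-desalted on Sephadex G-25, then analysed by flow-injection positive-mode ESI-MS for enzyme adducts. Untreated enzyme served as control.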

[17] = system: Escherichia coli; assay: Induction of covalent MurE enzyme adduct formation preincubated with UNAG substrate for 10 mins compound treated at 300 uM after 1 hr by ESI-MS analysis
[18] = system: Escherichia coli; assay: Induction of covalent MetAP enzyme adduct formation at 300 uM after 1 hr by ESI-MS analysis
Outline: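 E. coli MetAP (25 μM) was incubated with 300 μM compound for 60 min at 37 °C in 50 mM NH4HCO3, pH 7.9, with 200 μM CoCl2. Untreated enzyme served as control. Samples were spin-desalted on Sephadex G-25 and analysed by flow-injection ESI-MS in positive mode (isocratic water/acetonitrile 95/5 with 0.1% formic acid), looking for covalent adducts.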

SMILES	inhibition [1]	inhibition [2]	inhibition [3]	inhibition [4]	inhibition [5]	inhibition [6]	inhibition [7]	inhibition [8]	Activity [9]	T1/2 [10]	inhibition [11]	inhibition [12]	inhibition [13]	Activity [14]	EC50 [15]	Activity [16]	Activity [17]	Activity [18]
COc1ccc(NC(=O)C2CC(Br)=NO2)cc1 (stereo not given)	< 15%	< 15%	< 15%	< 15%	< 15%	< 15%	18%	< 15%	< 0.1 L/mol/s	> 200 h	< 15%	21%	< 15%					
Cc1ccc(NC(=O)C2CC(Br)=NO2)cc1 (stereo not given)	19%	< 15%	< 15%	< 15%	< 15%	< 15%	< 15%	< 15%	< 0.1 L/mol/s	> 200 h	< 15%	22%	< 15%					
O=C(Nc1ccc(F)cc1)C1CC(Br)=NO1 (stereo not given)	< 15%	< 15%	< 15%	< 15%	< 15%	< 15%	23%	21%	< 0.1 L/mol/s	> 200 h	< 15%	< 15%	< 15%					
C=CC(=O)NCc1ccccc1	< 15%	< 15%	< 15%	< 15%	< 15%	< 15%	< 15%	< 15%	< 0.1 L/mol/s		< 15%	< 15%	< 15%	< 5%				
C=CC(=O)NC(CCCC)C(=O)OC (stereo not given)	< 15%	< 15%	< 15%	< 15%	< 15%	< 15%	< 15%	< 15%	< 0.1 L/mol/s		< 15%	< 15%	< 15%	< 5%				
O=C(NCCc1ccccc1)C1CC(Br)=NO1 (stereo not given)	< 15%	< 15%	< 15%	16%	< 15%	18%	23%	< 15%	< 0.1 L/mol/s	> 200 h	< 15%	< 15%	< 15%					
C=CC(=O)Nc1ccc([N+](=O)[O-])cc1	< 15%	< 15%	< 15%	< 15%	< 15%	< 15%	< 15%	< 15%	< 0.1 L/mol/s		< 15%	< 15%	< 15%	< 5%				
O=C(NC1CCCC1)C1CC(Br)=NO1 (stereo not given)	< 15%	< 15%	< 15%	< 15%	< 15%	15%	16%	< 15%	< 0.1 L/mol/s	> 200 h	< 15%	< 15%	< 15%					
C=CC(=O)Nc1ccc(F)cc1	< 15%	< 15%	< 15%	< 15%	< 15%	< 15%	< 15%	< 15%	< 0.1 L/mol/s		< 15%	< 15%	< 15%	< 5%				
C=CC(=O)Nc1ccc(OC)cc1	< 15%	< 15%	< 15%	< 15%	< 15%	< 15%	< 15%	< 15%	< 0.1 L/mol/s		< 15%	< 15%	< 15%	< 5%				
O=C(NCc1ccccc1)C1CC(Br)=NO1 (stereo not given)	< 15%	< 15%	< 15%	18%	< 15%	16%	< 15%	15%	< 0.1 L/mol/s	> 200 h	< 15%	< 15%	< 15%					
C=CC(=O)NCCCC	< 15%	20%	< 15%	< 15%	< 15%	< 15%	< 15%	< 15%	< 0.1 L/mol/s		< 15%	< 15%	< 15%	< 5%	> 100 µM			
C=CC(=O)NC1CCCC1	< 15%	17%	< 15%	< 15%	< 15%	< 15%	< 15%	< 15%	< 0.1 L/mol/s		< 15%	< 15%	< 15%	< 5%				
C=CC(=O)Nc1ccc(C)cc1	< 15%	< 15%	< 15%	< 15%	< 15%	< 15%	< 15%	< 15%	< 0.1 L/mol/s		< 15%	< 15%	< 15%	< 5%				
CCCCNC(=O)C1CC(Br)=NO1 (stereo not given)	< 15%	< 15%	< 15%	< 15%	< 15%	< 15%	27%	< 15%	< 0.1 L/mol/s	> 200 h	< 15%	< 15%	< 15%		> 100 µM			
C[S+](C)CC(=O)Nc1ccccc1	< 15%	< 15%	< 15%	< 15%	< 15%	< 15%	32%	< 15%			< 15%	< 15%	< 15%		> 100 µM	inactive	< 0.1 L/mol/s	< 0.1 L/mol/s
CCCCNC(=O)C[S+](C)C	< 15%	< 15%	< 15%	< 15%	< 15%	< 15%	29%	< 15%			< 15%	< 15%	< 15%		> 100 µM		< 0.1 L/mol/s	
